Where two headings read alike, the source gives them in different places. One block for each compound: values may come before it.
Assays:
[1] = molecular target: Bcr-Abl (wt) (Homo sapiens, UniProt P00519+P11274); assay: Cellular antiproliferative activity on wtBcr-Abl-Ba/F3; format: cell-based; settings: for Selectivity for Bcr-Abl dependent cellular growth: versus parental Ba/F3 cytotoxicity
[2] = system: panel of 442 kinases; assay: KINOMEscan kinase selectivity profiling; format: binding; settings: 10 μM
[3] = molecular target: Bcr-Abl (T315I) (Homo sapiens, UniProt P00519+P11274, T315I); assay: Cellular antiproliferative activity on mutant Bcr-Abl-T315I-Ba/F3; format: cell-based; settings: for Fold improvement relative to 3 against T315I mutant Bcr-Abl: relative to compound 3; for EC50: read-out: EC50 against T315I mutant
Summary of the method: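 Ba/F3 cells transformed with wild-type or T315I Bcr-Abl were tested for antiproliferative activity, with parental Ba/F3 cells tested alongside. The value is an EC50 from the cellular assay.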

[4] = system: panel of 442 kinases; settings: cited from earlier work
[5] = carbonyl group at the 6-position

Number of kinases with ambit score of less than 10% of the DMSO control ([2]; panel of 442 kinases): 193 kinases
Selectivity score S10 ([2]; panel of 442 kinases): 0.427
SMILES: CCN1CCN(Cc2ccc(NC(=O)c3ccc(C)c(C#Cc4cccnc4)c3)cc2C(F)(F)F)CC1 [Compound 3]
Selectivity for Bcr-Abl dependent cellular growth [1]: up to 1000 fold

Fold improvement relative to 3 against T315I mutant Bcr-Abl [3]: ~8 fold
SMILES: CCN1CCN(Cc2ccc(NC(=O)c3ccc(C)c(C#Cc4ccc(NC(C)=O)nc4)c3)cc2C(F)(F)F)CC1 [Compound 4]

Fold improvement relative to 3 against T315I mutant Bcr-Abl [3]: ~8 fold
SMILES: CCN1CCN(Cc2ccc(NC(=O)c3ccc(C)c(C#Cc4ccc(NC(=O)C5CC5)nc4)c3)cc2C(F)(F)F)CC1 [Compound 5]

Fold less potent EC50 against T315I Bcr-Abl [3, 5]: 6 fold
Fold less potent EC50 against wild-type Bcr-Abl [1, 5]: 6 fold
SMILES: CCN1CCN(Cc2ccc(NC(=O)c3ccc(C)c(C#Cc4ccc(C(=O)NC)nc4)c3)cc2C(F)(F)F)CC1 [Compound 6]

EC50 [3]: < 100 nM
Number of kinases with ambit score of less than 10% of the DMSO control ([2]; panel of 442 kinases): 203 kinases
Ambit score of kinase hits (% of the DMSO control) ([2]; hits: ABL, ARG, BLK, PITSLRE, CRIK, FMS/CSFR, DDR1, EphA8, FGFR4, HPK1, JNK2, KIT, LOK, LYN, GCK, MUSK, MYO3B, p38α, p38β, PDGFRα, PDGFRβ, RET, RIPK1, SRC, TAO1, TAO2, TAO3, TIE2): < 0.1%
SMILES: CCN1CCN(Cc2ccc(NC(=O)c3ccc(C)c(C#Cc4cnc5[nH]ccc5c4)c3)cc2C(F)(F)F)CC1 [Compound 12]
Selectivity for Bcr-Abl dependent cellular growth [1]: up to 1000 fold

EC50 [3]: < 100 nM
SMILES: CCN1CCN(Cc2ccc(NC(=O)c3ccc(C)c(C#Cc4cnc5[nH]cnc5c4)c3)cc2C(F)(F)F)CC1 [Compound 14]

SMILES: CCN1CCN(Cc2ccc(NC(=O)c3cccc(-c4ccc5nc(NC(=O)C6CC6)sc5n4)c3)cc2C(F)(F)F)CC1 [HG-7-85-01]
Selectivity score S10 [4]: 0.056
